# Bioassay records as filed in PubChem.
# Efflux pump inh: blocks antifungal efflux pumps in multiplex yeast assay; inhibition, % at 10 µM; AID 485275; 330,000 compounds, 0.44% hits; S. cerevisiae Candida pump triplex, Nile Red efflux;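 active = plate passing quality check with inhibition over a set limit, or well fluorescence over plate mean plus 4 SD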;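 note: Nile Red retained in pooled yeast measured as flow cytometry median fluorescence; 0% = buffer negative control and 100% = Enniatin B positive control; higher means more Nile Red kept so more efflux inhibition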
# Cardiac RTF inh: cardiac RTF calcium desensitization; P19429+P45379; IANBD-labeled cardiac RTF, Ca2+ fluorescence; inhibition, % at 7.15 µM; 340,000 compounds, 0.12% hits;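 active = inhibition above the mean inhibition of all tested compounds plus 3 SD, cut at about 17% in these data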;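 note: assay run at fixed EC70 calcium of 1.6 mM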
# Mot1-301 SUMO: inhibitors of SUMOylation pathway: yeast Mot1-301 growth rescue | S. cerevisiae Mot1-301 growth rescue, ATP luminescence, 38.5C; percent above DMSO median, 100 means doubled | 320,000 compounds, 1% hits | growth rescue, % at 18.8 µM | AID 2716;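 active = every valid replicate shows activation above 250% relative to neutral control wells; inactive = the rest, any valid replicate at or below 250%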;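 note: OY570 slx delta 5 strain wells were the positive control but not used for scaling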
# ARNT-TACC3 inh: disruptors of human ARNT/TACC3 interaction; Q9Y6A5; AlphaScreen His-ARNT PAS-B/GST-TACC3 binding, luminescence; TACC3 fragment carries E629A point mutation; inhibition, % at 9.99 µM; 390,000 compounds, 0.66% hits; AID 623870;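 active = mean inhibition of replicates at least 50% and at least half of replicates each reaching 50%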;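 note: 0% = complete ARNT plus TACC3 wells and 100% = ARNT alone without TACC3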
# RTF Ca sens act: increases calcium sensitivity of human cardiac regulated thin filaments. activation, % at 7.2 µM. P19429+P45379. 340,000 compounds, 0.24% hits. IANBD-labeled TnC RTF fluorescence at EC20 calcium; 0% EC20 calcium, 100% full calcium;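 active = activation above the mean over all tested compounds plus 3 SD, cut at about 30% in these data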;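 note: rise in fluorescence read as greater calcium sensitivity of cardiac thin filaments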
# UCH37 inh: blocks the human deubiquitinase UCH37. Q9Y5K5. purified proteasome/UCH37, Ub-AMC cleavage fluorescence. inhibition, % (no concentration beside the values). 330,000 compounds, 0.33% hits;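 active = mean inhibition over replicate wells above about 20%, limit read from the data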;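 note: 0% = compound-free wells with enzyme and 100% = wells lacking proteasome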
# Target sequence (Q9Y5K5 whole entry, looked up): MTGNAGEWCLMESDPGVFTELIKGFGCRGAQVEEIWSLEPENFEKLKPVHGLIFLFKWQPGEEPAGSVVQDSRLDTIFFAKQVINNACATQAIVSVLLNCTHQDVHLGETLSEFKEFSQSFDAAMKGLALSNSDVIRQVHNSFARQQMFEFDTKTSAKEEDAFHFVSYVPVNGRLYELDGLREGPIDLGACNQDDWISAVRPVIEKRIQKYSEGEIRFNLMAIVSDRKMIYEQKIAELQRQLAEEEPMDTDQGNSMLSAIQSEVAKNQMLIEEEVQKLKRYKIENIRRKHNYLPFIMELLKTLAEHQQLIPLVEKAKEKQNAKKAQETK
#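 Signal – fluorescence, ex 355 nm, em 460 nm · System – Proteasome-bound UCH37 · Input – 0.15 nM proteasome as dispensed · Timing – 30 min preincubation with enzyme, 25 min cleavage at room temperature · Read-out basis – percent inhibition of cleavage signal versus uninhibited and no-proteasome wells · Medium – Tris-HCl pH 7.4 with ATP-MgCl2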
# Yeast Mot1 SUMO: yeast SUMO pathway inhibition in dose response. shares compounds with Mot1-301 SUMO. S. cerevisiae Mot1-301 galactose growth, ATP luminescence, 24 h; -100 = growth of slx-deleted rescue strain. growth activity, percent, % at 42 µM. 2,300 tested, under 10 active;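 active = Signal drops as the depositor expects, and the fitted half-maximal dose is no more than ten times the top valid tested dose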;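 note: more negative values mean stronger growth rescue toward the control strain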
# Active calls of the source: *; i = inactive; x = no result shown; + = active, no number; [ ] = remark or other dose. A selection: hits, their analogues and other compounds. The true share with any hit is near 2.1%.
SMILES,Efflux pump inh,Cardiac RTF inh,Mot1-301 SUMO,ARNT-TACC3 inh,RTF Ca sens act,UCH37 inh,Yeast Mot1 SUMO
O=C(COc1ccccc1)NCCS(=O)(=O)N1CCN(c2ccccc2)CC1,0,-2,380*,-3,-2,5,0
CCOCCn1c(-c2ccc(OC)cc2)nc2ccccc21,0,-5,477*,-8,4,2,0
CCCCc1ccc(S(=O)(=O)NNC(=S)NCc2ccco2)cc1,0,-5,545*,-16,2,x,1
COc1ccc(NC(=O)CC(C)=NNC(=O)c2ccco2)c([N+](=O)[O-])c1,x,x,x,x,x,4,x
CN(Cc1c(C(=O)NN=Cc2cc(F)ccc2F)nnn1-c1nonc1N)C1CCCCC1,x,x,x,x,x,16,x
CC(C)=C1C2CCC1C1C(=O)N(c3nc(-c4ccc(F)cc4)c(C)s3)C(=O)C21 (centres undefined),0,4,267,-6,-6,-1,x
CC(C(=O)O)N1C(=O)/C(=C/c2cccn2C)SC1=S (centres undefined),0,-22,9,5,20,18,x
CC(C)c1ccc(OCc2cccc(C(=O)NN=Cc3cccnc3)c2)cc1,x,x,x,x,x,3,x
CCOC(=O)C1=Nc2ccccc2C1=[N+]=[N-],0,-8,366*,-2,-2,x,-1
O=C(COc1cccnc1[N+](=O)[O-])Nc1ccc2c(c1)CCC2,0,6,811*,32,6,1,0[21 µM]
Cc1ccc(S(=O)(=O)N2CCCC2C(=O)NCCc2ccccc2)cc1 (centres undefined),0,9,471*,-8,-2,1,0
Cc1nn(Cc2ccc(C(=O)Nc3ccccc3C(F)(F)F)o2)c(C)c1Br,0,-1,440*,-8,1,5,0
CC(=NNC(=O)CN1CCN(Cc2ccccc2)CC1)c1ccc([N+](=O)[O-])cc1,x,x,x,x,x,5,x
CCOC(=O)c1cnc2c(C)c(Cl)ccc2c1N1CCOCC1,0,-10,828*,-5,16,x,1
C/C(=N\NC(=O)c1ccncc1)c1cc2ccccc2oc1=O,0,-20,-15,x,3,x,x
CCOC(=O)c1ccc(NC(=O)NCc2ccncc2)cc1,0,1,507*,5,-3,3,-1
N=c1ncn(CC(O)CO)c2nc(N3CCOCC3)[nH]c12 (centres undefined),0,-13,457*,x,-1,7,0
CCc1ccc2nc(-c3cccc(C)c3)nc(SCC(=O)NCC3CCCO3)c2c1 (centres undefined),0,-1,404*,-6,-1,8,0
CC(C)NC(=O)c1cc2cc([N+](=O)[O-])ccc2s1,0,0,53,3,-7,5,x
CC1CN(S(=O)(=O)c2cccc(C(=O)N=c3sccn3C)c2)CC(C)O1 (centres undefined),0,-18,396*,3,-2,5,-1
Nc1nc(CN2CCN(c3ccccn3)CC2)nc(Nc2ccc(F)cc2)n1,0,10,68,15,-3,3,x
CC(C)(C)c1ccc(-c2nc(C=O)c3ccccn23)cc1,0,-9,412*,2,2,x,-1
COc1ccc(NC(=O)c2ccc(-c3csc(C)n3)cc2)cc1,0,7,796*,-7,-4,0,0
Cc1ccc(CN2CCN(N=Cc3ccc(N(C)C)cc3)CC2)cc1,x,x,x,x,x,-2,x
O=S(=O)(NCC1CCCN(Cc2ccccc2O)C1)c1cccc2cccnc12 (centres undefined),0,-7,384*,0,-7,6,2
SMILES,Efflux pump inh,Cardiac RTF inh,Mot1-301 SUMO,ARNT-TACC3 inh,RTF Ca sens act,UCH37 inh,Yeast Mot1 SUMO
COCCCNC(=O)c1cc(C(=O)c2c(-c3c(Cl)cccc3Cl)noc2C)c[nH]1,0,-5,+,-12,4,0,0
O=[N+]([O-])c1ccc2[nH]c(O)c(N=Nc3ccc(F)cc3)c2c1,0,-5,-2,-2,1,7,x
O=C(CCCn1cnc([N+](=O)[O-])n1)Nc1cccc2ccccc12,0,3,408*,3,1,0,-1
COc1cccc(OC)c1C(=O)Nc1ccc(C)cc1C(=O)c1ccccc1,0,-2,293,-6,4,5,x
O=C(NCCCN1CCN(c2ccccc2F)CC1)Nc1ccccc1[N+](=O)[O-],0,-2,447*,14,0,4,0
Cc1c(Cl)c([N+](=O)[O-])nn1CC(=O)NC12CC3CC(CC(C3)C1)C2,0,-2,952*,1,6,4,0
COc1ccc(C(=O)NCC(=O)NN=C/C=C/c2ccccc2)cc1OC,x,x,x,x,x,3,x
CCCCc1nnc(NC(=O)CSc2nc(O)c(-c3ccccc3)c(=O)[nH]2)s1,0,8,631*,-2,-1,6,1
CCc1ccc(C(C)=NNS(=O)(=O)c2ccc(OC)cc2)s1,x,x,x,x,x,5,x
CCCNC(=O)COC(=O)CCC(=O)c1cccs1,0,4,422*,-2,-4,3,0
Cc1ccc(C=NNC(=O)c2nnn(-c3nonc3N)c2CSc2ccccc2)o1,x,x,x,x,x,0,x
COc1ccc(OC)c(-c2cc(C(=O)Nc3c(C)nn(Cc4ccccc4Cl)c3C)no2)c1,0,0,571*,-9,3,-42,0
O=C(NN=C1CCc2ccccc21)c1ccc(O)cc1,x,x,x,x,x,0,x
COc1cc(C(=O)NCCC2=CCCCC2)cc(OC)c1OC,0,-12,807*,-4,-1,4,0
Cc1ccc(-c2nc(-c3cccnc3)sc2CC(=O)O)cc1,0,1,885*,-8,0,-3,0
CCCNC(=O)c1csc2c1CCCCC2,0,4,-13,-11,-3,3,x
COc1ccc(C2CC3(CC(C)(C)NC(=S)N3)Oc3cc(O)cc(C)c32)cc1 (centres undefined),-2,-15,978*,12,1,1,0
Cc1ccc2nc(NC(=O)C3CCN(S(=O)(=O)c4cccnc4)CC3)sc2c1,0,-3,775*,3,3,3,0
CC(=NNc1ccccn1)c1ccc2c(c1)OCO2,x,x,x,x,x,4,x
CCCC(=O)Oc1c(S(=O)(=O)c2ccc(C)cc2)c(C)nn1C(C)(C)C,0,-2,635*,8,6,3,-1
